Results on 28 compounds are retold here after ChEMBL document CHEMBL1147021, “Novel indole inhibitors of IMPDH from fragments: synthesis and initial structure-activity relationships” (Bioorg Med Chem Lett, 2006).

Series [1] in a line: Apparent permeability in Caco-2 cell from apical to basolateral. It counts as ADME, cell-based. The settings on record: human. The method in brief: (§1)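 Caco-2 monolayers (10-21 day culture, passage 30-40), confluence confirmed by TEER; medium replaced by HBSS pH 7.4. Test compound 1 µM, cassetted with 2 reference compounds (10 µM), added apically or basolaterally (n = 4); 2 h at 37 °C, 5% CO2. Receiver side analysed by LC-MSMS; Papp normalised to the known Papps of the reference compounds.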
In general terms: Caco-2 monolayers are a common model of the intestinal barrier.

Series [2] can be described thus: Distribution coefficient Log D of compound at pH 7.4. The note with it: octanol/water. It counts as physicochemical. The method, boiled down: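 Compound (1–2 mg) shaken for 1 h at 750 osc/min with octanol and pH 7.4 phosphate buffer (0.1 M KH2PO4/NaOH), each presaturated with the other for 18 h. Both layers filtered through 0.2 µm PTFE and analysed by HPLC. Log D taken as log of normalised peak area in octanol over that in buffer.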

A short description of series [3]: Apparent permeability in Caco-2 cell from basolateral to apical. It is filed as ADME, cell-based. The note with it: human. The method in brief: as §1
Series [4] deals with T1, Inosine-5'-monophosphate dehydrogenase 2 (Homo sapiens, UniProt P12268). The series can be described thus: Inhibition of IMPDH2.
Series [5] addresses T1, Inosine-5'-monophosphate dehydrogenase 2. Put plainly: Inhibition of IMPDH2 at 30 uM.
Series [6] can be described thus: Aqueous solubility at pH 5. It counts as physicochemical. The method, boiled down:
(§2)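 Solid compound (0.5 mg) shaken in 150 mM phosphate buffer at room temperature for 90 min, then filtered. Filtrate concentration measured by HPLC (UV 254 nm) against a three-point calibration curve made from DMSO stocks. Done in duplicate at pH 7.4 and pH 5.0.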

The subject of another series is PBMC. Put plainly: Antiproliferative activity against PBMC. The settings on record: Homo sapiens. It counts as functional, cell-based.
A short description of series [7]: Aqueous solubility at pH 7.4. It is filed as physicochemical. The method, boiled down:
as §2

≈ marks a conversion by molar mass, not a printed value.

For orientation: Papp A→B means the apparent permeability from the apical to the basolateral side of a cell layer. By logD is commonly meant the decadic logarithm of the distribution of all forms, ionised or not, between an organic phase and buffer at a given pH. Low readings indicate a more hydrophilic compound, high ones a more lipophilic compound. The term Papp B→A denotes the apparent permeability from the basolateral to the apical side of a cell layer. Take `Cn1cc(C#N)c2ccccc21`: the Papp A→B in series [1] turned out to be 36.7 ×10⁻⁶ cm/s. The same compound showed a logD in series [2] of 2.3. Besides, in series [3], the Papp B→A was determined as 37.4 ×10⁻⁶ cm/s.
In general, IC50 refers to the midpoint of a concentration-inhibition curve. As for `O=C(NOCc1ccccc1)Nc1cccc2c(-c3ccncc3)c[nH]c12`, inhibition in series [4] was half-maximal at 1.36 µM (IC50).
In the case of `CONC(=O)Nc1ccc2c(-c3ccncc3)c[nH]c2c1`, the IC50 in series [4] is 1.11 µM.
The compound `Cn1cc(C#N)c2ccc(NS(=O)(=O)c3ccccc3)cc21` returned an IC50 in series [4] of 7.68 µM.
Same read-out and setting: the same measure for `CN(C(=O)Nc1ccc2c(C#N)c[nH]c2c1)c1ccccc1`: 15.4 µM.
As usually defined, the Inhibition is the percentage by which the read-out fell short of the control. A high value points to strong suppression. `N#Cc1c[nH]c2cc(Nc3nc4ccccc4o3)ccc12`: the Inhibition in series [5] was determined as 48%.
The term solubility denotes the dissolved amount per volume that the medium holds. A low value points to a poorly soluble substance. As for `CN(C(=O)Nc1ccc2c(-c3ccncc3)c[nH]c2c1)c1ccccc1`, in series [1], the Papp A→B turned out to be 14.3 ×10⁻⁶ cm/s. Moreover, the IC50 in series [4] came to 0.084 µM; in the series on PBMC, 12 µM. Further, the concentration in solution in series [6] (solubility) came to 42 µg/mL (≈ 123 µM). Moreover, in series [2], the logD was found to be 2.93. The apparent permeability from basolateral to apical (Papp B→A) in series [3] is 6.7 ×10⁻⁶ cm/s.
Turning to `Cn1cc(C#N)c2cccc(Nc3nc4ccccc4o3)c21`, half-maximal inhibition in series [4] (IC50) was put at 58.4 µM.
With `c1ccc(-c2ccc3c(-c4ccncc4)c[nH]c3c2)cc1`, the values for the IC50 (in series [4]; in the series on PBMC) were 0.456 µM and 10 µM, respectively.
For `CN(C(=O)Nc1cccc2c(-c3ccncc3)c[nH]c12)c1ccccc1`, the midpoint of inhibition in series [4], the IC50, lay at 19.5 µM.
`CCn1cc(C#N)c2ccc(NS(=O)(=O)Cc3ccccc3)cc21`: in series [5], the IC50 result is “Not Active”.
In the case of `Cc1[nH]c2cc(NC(=O)N(C)c3ccccc3)ccc2c1-c1ccncc1`, half-maximal inhibition in series [4] (IC50) required 0.128 µM.
As to `CCOC(=O)c1ccc2c(-c3ccncc3)c[nH]c2c1`, the IC50 in series [4] was 0.586 µM.
`N#Cc1c[nH]c2c(OCc3ccccc3)cccc12`: the concentration for half-maximal inhibition (IC50) result in series [5] was “Not Active”.
The compound `CN(C(=O)Nc1ccc2c(C#N)cn(C)c2c1)c1ccccc1` showed an IC50 in series [4] of 17 µM.
`Cn1cc(C#N)c2ccc(NC(=O)Nc3ccccc3)cc21`: the IC50 amounted to 0.722 µM in series [4] and 14 µM with PBMC.
In series [4], `O=S(=O)(Nc1cccc2c(-c3ccncc3)c[nH]c12)c1ccccc1` displayed an IC50 of 6.21 µM.
In series [4], `N#Cc1c[nH]c2cc(OCc3ccccc3)ccc12` registered an IC50 of 71.8 µM.
Still for that read-out and setting: the figure for `CNOC(=O)Nc1ccc2c(C#N)cn(C)c2c1` is 4.04 µM.
`Cn1cc(C#N)c2ccc(NS(=O)(=O)Cc3ccccc3)cc21` returned an IC50 in series [4] of 21 µM.
With `CN(C(=O)Nc1cccc2c(C#N)cn(C)c12)c1ccccc1`, the IC50 in series [4] was determined as 7.85 µM.
On the same count and under the same terms, the same measure for `Cc1[nH]c2cc(NS(=O)(=O)c3ccccc3)ccc2c1-c1ccncc1`: 0.222 µM.
`c1ccc2c(-c3ccncc3)c[nH]c2c1`: in series [1], the Papp A→B came to 26.2 ×10⁻⁶ cm/s. For the same compound, inhibition in the series with PBMC was half-maximal at 28 µM (IC50). The log distribution coefficient (logD) in series [2] is 2.81. For the same compound, the Papp B→A in series [3] is 23.9 ×10⁻⁶ cm/s.
In the case of `O=S(=O)(Nc1ccc2c(-c3ccncc3)c[nH]c2c1)c1ccccc1`, the Papp A→B in series [1] came out at 6.5 ×10⁻⁶ cm/s. Also, the half-maximal inhibitory concentration (IC50) was found to be 0.364 µM in series [4] and 14 µM in the series on PBMC. The same compound showed a solubility in series [6] of 8 µg/mL (≈ 22.9 µM). For the same compound, the logD in series [2] was 2.01. The Papp B→A in series [3] was 9.3 ×10⁻⁶ cm/s.
As to `O=C(NOCc1ccccc1)Nc1ccc2c(-c3ccncc3)c[nH]c2c1`, the apparent permeability from apical to basolateral (Papp A→B) in series [1] stood at 6.5 ×10⁻⁶ cm/s. In addition, the IC50 is 0.076 µM in series [4] and 4.6 µM in the series with PBMC. The solubility in series [6] stood at 17.5 µg/mL (≈ 48.8 µM); in series [7], 3.2 µg/mL (≈ 8.93 µM). In addition, the logD in series [2] stood at 3.54. In addition, in series [3], the basolateral-to-apical permeability (Papp B→A) was determined as 7.3 ×10⁻⁶ cm/s.
On to `N#Cc1c[nH]c2cc(N)ccc12`, for which, in series [5], the IC50 result is “Not Active”.
The same measure, in the same setting: the same measure for `O=C(Nc1ccccc1)Nc1ccc2c(-c3ccncc3)c[nH]c2c1`: “Not Active”.
`Cn1cc(C#N)c2ccc(NC(=O)NOCc3ccccc3)cc21`: the Papp A→B in series [1] was 19.3 ×10⁻⁶ cm/s. In addition, the figures for the IC50 (in series [4]; with PBMC) were 1.17 µM and 17 µM, respectively. For the same compound, the solubility in series [6] was determined as 4.5 µg/mL (≈ 14 µM); in series [7], 4 µg/mL (≈ 12.5 µM). Besides, the pH-dependent lipophilicity (logD) in series [2] came to 2.74. Further, the apparent permeability from basolateral to apical (Papp B→A) in series [3] was 19.1 ×10⁻⁶ cm/s.
